MrgX1 antag – antagonists of human MrgX1 receptor, primary screen, HEK293 cells, Fluo-4 calcium flux | B-score at 10 µM | actives 1.3% (n = 310,000) | Mas-related G-protein coupled receptor member X1 (Homo sapiens), Q96LB2 | BAM8-22 antagonism; hits give low values;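 active = calcium-response B-score plate-corrected more than 3 library SD below zero, starting fluorescence within 5 deviations, no agonist response on first addition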;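 note: peak minus trough fluorescence over baseline after final BAM8-22 challenge near maximal dose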
Target sequence (Q96LB2 whole entry, looked up): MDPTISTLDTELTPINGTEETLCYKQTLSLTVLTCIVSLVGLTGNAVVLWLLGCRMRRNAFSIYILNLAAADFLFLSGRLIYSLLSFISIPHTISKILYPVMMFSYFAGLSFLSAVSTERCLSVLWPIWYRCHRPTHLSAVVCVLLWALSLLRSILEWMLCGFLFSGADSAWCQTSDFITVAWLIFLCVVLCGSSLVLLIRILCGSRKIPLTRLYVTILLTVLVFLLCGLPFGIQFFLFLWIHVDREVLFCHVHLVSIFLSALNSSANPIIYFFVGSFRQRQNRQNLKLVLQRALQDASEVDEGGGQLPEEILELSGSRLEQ
RGS4 block – RGS4 inhibitors, primary screen, cell-based, HEK293 M3R inducible RGS4, calcium flux | B-score at 10 µM | Fluo-4 calcium flux; hits give high values; triggered by carbachol at its EC20 | AID 463165, 2010 | actives 0.45% (n = 310,000);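 active = B-score, a plate-corrected calcium signal, over three deviations above library mean, with baseline fluorescence within five deviations of library mean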;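 note: RGS4 expression induced by doxycycline in cells with stable M3 receptor; B-score is computed from the integrated fluorescence ratio over baseline after carbachol; higher B-score means a larger calcium signal and so more RGS4 inhibition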
Target sequence (P49798 whole entry, looked up): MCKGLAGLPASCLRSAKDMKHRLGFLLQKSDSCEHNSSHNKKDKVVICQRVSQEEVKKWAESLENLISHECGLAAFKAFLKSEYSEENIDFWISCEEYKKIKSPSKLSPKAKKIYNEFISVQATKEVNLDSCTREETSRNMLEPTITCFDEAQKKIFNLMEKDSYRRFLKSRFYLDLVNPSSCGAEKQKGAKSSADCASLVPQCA
MrgX1 agonist – agonists of human MrgX1 receptor, primary screen, HEK293 cells, Fluo-4 calcium flux | B-score at 10 µM | actives 0.44% (n = 310,000) | Mas-related G-protein coupled receptor member X1 (Homo sapiens), Q96LB2 | Fluo-4 calcium fluorescence, agonist mode; hits give high values;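 active = calcium response B-score plate-corrected fluorescence ratio at least 3 library SD, with starting fluorescence B-score inside 5 SD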
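Material – MrgX1-expressing HEK293 cells · Input – 15,000 cells seeded per well · Dosing – compound as first of three additions · Times – overnight seeding, then 1 h dark dye loading · Measured by – kinetic Fluo-4 NW fluorescence of intracellular calcium · Read-out – B-scored fluorescence response ratio · Benchmarks – positive and negative control wells on each plate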
MrgX1 allo act – positive allosteric modulators of MrgX1, primary screen, HEK293 cells, Fluo-4 calcium flux; FDSS; hits give high values; B-score at 10 µM; actives 0.63% (n = 310,000); AID 588675, 2011;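 active = plate-corrected calcium response at least 3 library SD above typical, normal starting fluorescence, not activating the receptor alone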;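 note: compound read alongside a low EC10 to EC30 dose of BAM8-22 agonist; peak minus trough fluorescence over baseline measured at the second addition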
RGS4 act – RGS4 potentiators or activators, primary screen, cell-based, HEK293 M3R inducible RGS4, calcium flux; actives 0.92% (n = 310,000); carbachol calcium flux Fluo4; hits give low values; B-score at 10 µM;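 active = B-score of the integrated calcium signal more than 4 SD below the library mean, with starting fluorescence not abnormally high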;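 note: negative B-score means reduced calcium response which marks RGS4 activation or potentiation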
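Material: Inducible-RGS4 HEK293 cells carrying M3 receptor; also added: carbachol at ECmax as muscarinic agonist stimulus; incubation: compound preincubation 20 min at room temperature before agonist; signal: Fluo4-AM (2 µM) calcium-flux fluorescence, kinetic read; measure: integrated calcium ratio converted to B score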
MrgX1 antag conf – MrgX1 receptor antagonists, duplicate retest, confirmation, HEK293 cells, Fluo-4 calcium flux | actives 19% (n = 2,300) | shares compounds with MrgX1 antag | AID 602420, 2012 | BAM8-22 calcium flux; hits give low values | remaining BAM8-22 calcium response % of control (hits give low values), % at 10 µM;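 active = remaining agonist calcium response no higher than 100% minus 3 SD of agonist-only control wells, with starting fluorescence near control levels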;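 note: agonist BAM8-22 given at a near maximal EC90 to ECmax level; peak minus minimum fluorescence divided by baseline after agonist addition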
HEK293 Ca flux – nonspecific calcium signal in parental HEK293, confirmation, counter-screen for MrgX1 antagonist project, parental HEK293 cells, Fluo-4 calcium flux. actives 2% (n = 4,000). fluorescence ratio F(max-min)/F0 at 10 µM. Fluo-4 calcium fluorescence, FDSS. shares compounds with MrgX1 antag;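 active = duplicate-averaged calcium fluorescence ratio at least three times the standard deviation of buffer wells, a nonspecific response in parental cells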
HEK293 Ca counter – calcium response in parental HEK293 cells, primary screen, counter-screen for MrgX1 allosteric activator project, cell-based, Fluo-4 calcium flux, duplicate; fluorescence ratio F(max-min)/F0 at 10 µM; shares compounds with MrgX1 antag; AID 624114, 2012; actives 0.4% (n = 4,000); Fluo-4 fluorescence ratio; hits give high values;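 active = calcium fluorescence ratio, averaged over duplicates, at least 3 SD of the buffer-well ratio, meaning a nonspecific response in receptor-free cells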;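 note: untransfected parental HEK293 lacking MrgX1 used as counterscreen for MrgX1 allosteric activators; fluorescence change taken during the second addition on a kinetic imager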
HEK293 Ca cntr2 – calcium response in parental HEK293 cells, primary screen, counter-screen for MrgX1 agonist project, cell-based, Fluo-4 calcium flux, duplicate, agonist mode; shares compounds with MrgX1 antag; Fluo-4 calcium fluorescence (FDSS); hits give high values; fluorescence ratio F(max-min)/F0 at 10 µM; actives 8.7% (n = 4,000);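 active = calcium fluorescence ratio at least three times the spread of buffer wells, meaning a non-specific response in parental cells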
Hits are given with their value; 0 = inactive; - = no result shown. In the library only some 3.5% were active in any assay of this set; here they are far more common.

SMILES | MrgX1 antag | RGS4 block | MrgX1 agonist | MrgX1 allo act | RGS4 act | MrgX1 antag conf | HEK293 Ca flux | HEK293 Ca counter | HEK293 Ca cntr2
CC(/C=C1\SC(=S)N(NC(=O)c2ccc(C)cc2)C1=O)=C\c1ccccc1 | 0 | 0 | 0 | 0 | 0 | - | - | - | -
Cc1ccc2[nH]c3c(N4CCN(Cc5ccccc5)CC4)ncnc3c2c1 | -6.2 | 0 | 0 | 0 | 0 | 65% | 0 | 0 | 0
Cc1cccc(NC(=O)c2ccc(CN3CCN(Cc4ccccc4)CC3)cc2)c1 | -7.9 | 0 | 0 | 0 | 0 | 0 | 0 | 0 | 0
CCOC(=O)c1c(C)[nH]c(C)c1S(=O)(=O)N(C)CC(=O)Nc1cc(C)ccc1OC | -9.1 | 0 | 0 | 0 | 0 | 0 | 0 | 0 | 0
O=C(Nc1ccc(N2C(=O)C3C4C=CC(C4)C3C2=O)cc1)Nc1nncs1 (stereo not drawn) | -4.6 | 0 | 0 | 0 | 0 | 0 | 0 | 0 | 0
O=C(COc1cccc2ccccc12)Nc1cc(Cl)ccc1C(=O)O | -7.55 | 0 | 0 | 0 | 0 | 61.7% | 0 | 0 | 0
COc1ccc2[nH]c3c(c2c1)CCN1C(=O)N([C@@H](C)C(=O)NCc2ccccc2)C(=O)[C@]31C | -8.6 | 0 | 0 | 0 | 0 | 0 | 0 | 0 | 0
COC(=O)C1=C(N)Oc2cc(C)n(Cc3cccnc3)c(=O)c2C1c1cccc(OC)c1OC (stereo not drawn) | -13 | 0 | 0 | 0 | 0 | 0 | 0 | 0 | 0
Cc1cccc(COc2ccccc2C(=O)NC2CCC(O)CC2)c1 (stereo not drawn) | -10 | 0 | 0 | 0 | 0 | 0 | 0 | 0 | 0
Cc1ccc(C(C(=O)NC2CCCC2)N(Cc2ccc(F)cc2)C(=O)c2csnn2)o1 (stereo not drawn) | -4.6 | 0 | 0 | 0 | 0 | 0 | 0 | 0 | 0
CCOC(=O)C1CCN(C(=O)CCc2ccccc2)CC1 | -7.9 | 0 | 0 | 0 | 0 | 0 | 0 | 0 | 0
COc1ccc(OCc2nc3ccc(S(=O)(=O)Nc4ccccc4Cl)cc3[nH]2)cc1 | -6.1 | 0 | 0 | 0 | 0 | 0 | 0 | 0 | 0
Cc1cccc(Nc2nnc(SCC3CCCCO3)s2)c1C (stereo not drawn) | 0 | 0 | 0 | 0 | 0 | - | - | - | -
COc1cc(/C=N/N2CCN(c3ccccc3OC)CC2)ccc1O | 0 | 0 | 0 | 0 | 0 | - | - | - | -
CC(=O)N1CCN(C(=O)c2ccc(OC3CCN(CCc4ccccc4)CC3)cc2)CC1 | 0 | 0 | 0 | 0 | 0 | - | - | - | -
c1cc2cc(-c3c(-c4ccc5c(c4)OCO5)noc3-c3ccsc3)ccc2[nH]1 | 0 | 0 | 0 | 0 | 0 | - | - | - | -
O=S1(=O)N=C2CCCCCN2C(c2ccccc2)N1 (stereo not drawn) | -4.6 | 0 | 0 | 0 | 0 | 85% | 0 | 0 | 0
CC1CCN(c2nc3c(N)ncnc3n2[C@@H]2O[C@H](CO)[C@@H](O)[C@H]2O)CC1 | 0 | 0 | 0 | 0 | 0 | - | - | - | -
COc1ccc(CC(=O)NC(C)c2ccc(S(N)(=O)=O)cc2)cc1S(=O)(=O)N1CCOCC1 (stereo not drawn) | -9.3 | 0 | 0 | 0 | 0 | 0 | 0 | 0 | 0
O[Si](CCCN1CCCCC1)(c1ccc(F)cc1)C1CCCCC1 (stereo not drawn) | 0 | - | 0 | 0 | - | - | - | - | -
COc1cc2c(cc1OC)CN(C(=O)c1ccc(OC)c(S(=O)(=O)N3CCOCC3)c1)CC2 | -5.1 | 0 | 0 | 0 | 0 | 0 | 0 | 0 | 0
CCc1c(C)nc2cc(-c3ccc(Cl)cc3)[nH]n2c1=O | 0 | 0 | 0 | 0 | 0 | - | - | - | -
CCOC(=O)COc1ccc(C(c2c(C)[nH][nH]c2=O)c2c(C)[nH][nH]c2=O)cc1 | 0 | 0 | 0 | 0 | 0 | - | - | - | -

Assay outcomes deposited in PubChem BioAssay by Johns Hopkins Ion Channel Center.
